Values after ≈ are worked out from the molar mass of the structure shown.
What was measured:
[1] = molecular target: T1, Tissue-type plasminogen activator (Homo sapiens, UniProt P00750); assay: Inhibition of human tPA
Procedure, shortened: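 Human one-chain tPA 0.4 µg/mL (final) with 0.1 mg/mL tPA stimulator, preincubated 15 min at 37 °C with inhibitor in 75 mM Tris pH 8.1, 50 mM NaCl. Then 0.4 mM S-2288 (H-D-Ile-Pro-Arg-pNA) added, 60 min at 37 °C. A405 read after preincubation and after substrate incubation, background subtracted. IC50 from % inhibition vs concentration. Ki = IC50/(1+[S]/Km), Km 250 µM.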
Target sequence in this assay (P00750 whole entry): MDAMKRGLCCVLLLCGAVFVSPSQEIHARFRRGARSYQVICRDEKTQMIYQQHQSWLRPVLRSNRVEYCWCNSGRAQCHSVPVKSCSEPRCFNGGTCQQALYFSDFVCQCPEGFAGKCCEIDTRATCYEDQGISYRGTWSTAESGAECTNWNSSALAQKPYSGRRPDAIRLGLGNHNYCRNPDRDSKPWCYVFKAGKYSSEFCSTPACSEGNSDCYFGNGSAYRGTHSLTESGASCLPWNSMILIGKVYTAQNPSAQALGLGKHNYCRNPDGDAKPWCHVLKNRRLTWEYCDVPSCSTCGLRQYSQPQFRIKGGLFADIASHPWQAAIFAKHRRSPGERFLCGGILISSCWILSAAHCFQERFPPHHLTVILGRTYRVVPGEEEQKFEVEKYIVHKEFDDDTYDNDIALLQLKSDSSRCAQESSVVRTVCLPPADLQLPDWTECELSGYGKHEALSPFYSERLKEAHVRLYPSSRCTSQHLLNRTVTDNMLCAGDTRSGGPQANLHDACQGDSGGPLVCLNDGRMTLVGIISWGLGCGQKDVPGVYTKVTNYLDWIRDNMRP

[2] = molecular target: T2, Urokinase-type plasminogen activator (Homo sapiens, UniProt P00749)
[3] = molecular target: T3, Plasminogen (Homo sapiens, UniProt P00747); assay: Inhibition of human plasmin
T3 sequence (P00747 97-580 limits assumed): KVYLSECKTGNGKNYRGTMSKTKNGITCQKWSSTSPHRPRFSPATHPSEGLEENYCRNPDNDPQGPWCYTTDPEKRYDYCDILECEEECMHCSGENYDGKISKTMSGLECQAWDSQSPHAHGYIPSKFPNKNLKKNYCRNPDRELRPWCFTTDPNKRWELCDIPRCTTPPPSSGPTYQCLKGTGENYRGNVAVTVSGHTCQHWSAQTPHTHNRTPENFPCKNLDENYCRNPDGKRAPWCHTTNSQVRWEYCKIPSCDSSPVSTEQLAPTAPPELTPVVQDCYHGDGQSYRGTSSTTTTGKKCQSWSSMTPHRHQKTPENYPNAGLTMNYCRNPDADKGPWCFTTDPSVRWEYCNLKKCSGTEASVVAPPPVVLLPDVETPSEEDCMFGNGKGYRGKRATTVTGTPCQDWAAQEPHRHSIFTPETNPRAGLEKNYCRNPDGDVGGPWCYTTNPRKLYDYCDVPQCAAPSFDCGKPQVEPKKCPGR
T3 sequence (P00747 581-810 limits assumed): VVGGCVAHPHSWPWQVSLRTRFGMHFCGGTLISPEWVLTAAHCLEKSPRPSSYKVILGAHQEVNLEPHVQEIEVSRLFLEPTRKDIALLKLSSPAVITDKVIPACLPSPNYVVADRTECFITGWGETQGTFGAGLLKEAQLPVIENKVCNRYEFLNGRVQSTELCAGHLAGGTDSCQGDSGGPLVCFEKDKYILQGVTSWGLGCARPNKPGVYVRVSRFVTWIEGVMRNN
Procedure, shortened: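 Human plasmin 0.7 µg/mL with 0.2 mM Chromozym-PL and varied inhibitor in Tris pH 8.1/NaCl buffer. Preincubated 15 min at 37 °C, then 30 min at 37 °C with substrate. A405 background-subtracted, % inhibition plotted for IC50.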

[4] = molecular target: T1, Tissue-type plasminogen activator; assay: Inhibition of human tPA at 100 uM
Procedure, shortened: (§1)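 Human one-chain tPA (0.4 µg/mL final) with 0.1 mg/mL tPA stimulator, preincubated with inhibitor for 15 min at 37 °C in 75 mM Tris pH 8.1, 50 mM NaCl. Then incubated with 0.4 mM S-2288 substrate for 60 min at 37 °C. Absorbance read at 405 nm, background subtracted, and percent inhibition calculated.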
Target sequence in this assay (P00750 36-562 limits assumed): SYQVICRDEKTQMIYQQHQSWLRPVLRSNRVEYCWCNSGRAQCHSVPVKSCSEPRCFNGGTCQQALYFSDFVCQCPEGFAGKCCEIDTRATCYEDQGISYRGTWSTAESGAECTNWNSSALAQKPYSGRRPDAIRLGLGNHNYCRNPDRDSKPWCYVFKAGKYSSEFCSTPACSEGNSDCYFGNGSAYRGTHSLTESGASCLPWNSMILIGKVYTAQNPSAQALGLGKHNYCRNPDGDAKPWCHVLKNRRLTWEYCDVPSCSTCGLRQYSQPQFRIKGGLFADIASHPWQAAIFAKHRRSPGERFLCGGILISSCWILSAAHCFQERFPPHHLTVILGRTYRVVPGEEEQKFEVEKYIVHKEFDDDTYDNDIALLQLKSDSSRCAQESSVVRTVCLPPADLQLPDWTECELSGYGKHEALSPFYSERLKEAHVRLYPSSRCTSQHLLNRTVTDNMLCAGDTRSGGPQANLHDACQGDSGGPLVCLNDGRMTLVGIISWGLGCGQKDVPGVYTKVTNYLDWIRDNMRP

[5] = Solubility in phosphate buffered saline at pH 6.5; type: physicochemical
Procedure, shortened: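 Solubility measured in phosphate-buffered saline, pH 6.5.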

[6] = molecular target: T4, Coagulation factor IX (Homo sapiens, UniProt P00740); assay: Inhibition of factor 9a at 12.5 uM
T4 sequence (P00740 47-191 limits assumed): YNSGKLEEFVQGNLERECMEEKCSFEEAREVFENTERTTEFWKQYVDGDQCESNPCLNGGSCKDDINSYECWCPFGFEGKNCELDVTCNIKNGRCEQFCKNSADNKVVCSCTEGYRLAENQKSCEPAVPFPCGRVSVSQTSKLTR
T4 sequence (P00740 227-461 limits assumed): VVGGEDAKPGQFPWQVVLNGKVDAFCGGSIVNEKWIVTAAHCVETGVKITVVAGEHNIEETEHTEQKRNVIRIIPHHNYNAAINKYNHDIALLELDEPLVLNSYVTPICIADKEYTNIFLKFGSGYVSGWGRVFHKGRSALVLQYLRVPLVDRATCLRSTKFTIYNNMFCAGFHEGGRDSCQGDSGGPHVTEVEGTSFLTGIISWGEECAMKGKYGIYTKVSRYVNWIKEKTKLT
Procedure, shortened: (§2)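 Human coagulation enzyme tested in a chromogenic enzyme assay. Percent inhibition was read at a single inhibitor concentration.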

[7] = Lipophilicity, log D at pH7.4; type: physicochemical; settings: buffer, pH 7.4
[8] = Dissociation constant, pKa of the compound; type: physicochemical
[9] = molecular target: Coagulation factor X (Homo sapiens) (UniProt P00742); assay: Inhibition of factor 10a at 10 uM; procedure, shortened: as §2
Coagulation factor X (Homo sapiens), sequence (P00742 41-179 limits assumed): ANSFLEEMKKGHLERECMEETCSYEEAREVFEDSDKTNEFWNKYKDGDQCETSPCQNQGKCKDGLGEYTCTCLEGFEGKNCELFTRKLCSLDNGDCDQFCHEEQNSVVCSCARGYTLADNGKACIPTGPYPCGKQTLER
Coagulation factor X (Homo sapiens), sequence (P00742 235-488 limits assumed): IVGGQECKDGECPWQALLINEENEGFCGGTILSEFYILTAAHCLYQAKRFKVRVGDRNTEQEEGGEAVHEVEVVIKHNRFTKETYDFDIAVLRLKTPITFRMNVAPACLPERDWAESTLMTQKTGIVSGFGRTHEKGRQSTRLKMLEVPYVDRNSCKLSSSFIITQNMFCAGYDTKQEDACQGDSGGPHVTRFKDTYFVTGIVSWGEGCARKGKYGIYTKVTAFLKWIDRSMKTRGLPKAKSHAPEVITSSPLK

[10] = Drug level in dermis of pig excisional wound model; type: ADME, tissue-based, Sus scrofa; settings: in vivo, read-out: Activity
Procedure, shortened: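 Pig full-thickness wounds dosed topically once daily for 10 days with 1 mL of 10 mg/mL compound suspended in hydrogel (glycerol/water/F127/CMC). Animals killed on day 11. Wounds excised and dermal compound concentration determined.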

[11] = molecular target: T1, Tissue-type plasminogen activator; assay: Inhibition of human tPA at 30 uM; procedure, shortened: as §1
Target sequence in this assay (P00750 36-562 limits assumed): as the sequence (P00750 36-562 limits assumed) above

[12] = molecular target: Prothrombin (Bos taurus) (UniProt P00735); assay: Inhibition of bovine thrombin at 10 uM
Procedure, shortened: (§3)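 Chromogenic enzyme assays against coagulation proteases: bovine thrombin, human factors VIIa and IXa.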

[13] = molecular target: T2, Urokinase-type plasminogen activator; assay: Inhibition of human uPA in human wound fluid
[14] = species on record: Homo sapiens; assay: Protein binding in human plasma; settings: read-out: PPB (converted)
[15] = molecular target: T5, Coagulation factor VII (Homo sapiens) (UniProt P08709); assay: Inhibition of factor 7a at 10 uM; procedure, shortened: as §3
T5 sequence (whole entry): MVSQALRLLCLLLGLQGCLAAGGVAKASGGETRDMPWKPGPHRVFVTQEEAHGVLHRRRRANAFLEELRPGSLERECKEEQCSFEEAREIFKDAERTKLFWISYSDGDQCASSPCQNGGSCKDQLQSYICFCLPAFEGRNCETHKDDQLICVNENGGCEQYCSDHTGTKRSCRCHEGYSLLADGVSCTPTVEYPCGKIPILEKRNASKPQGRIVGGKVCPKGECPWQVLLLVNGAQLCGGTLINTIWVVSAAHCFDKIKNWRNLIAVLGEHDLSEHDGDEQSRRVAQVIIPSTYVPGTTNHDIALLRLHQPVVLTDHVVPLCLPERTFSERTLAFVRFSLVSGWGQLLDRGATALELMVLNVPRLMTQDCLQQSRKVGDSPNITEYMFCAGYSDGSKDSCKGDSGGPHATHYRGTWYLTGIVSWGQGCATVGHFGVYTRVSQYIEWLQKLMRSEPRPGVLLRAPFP

[16] = molecular target: T4, Coagulation factor IX; assay: Inhibition of factor 9a; procedure, shortened: as §3
[17] = molecular target: T2, Urokinase-type plasminogen activator; assay: Inhibition of uPA in pig granulation tissue homogenate
[18] = species on record: Homo sapiens; assay: Solubility in human plasma
[19] = molecular target: T3, Plasminogen; assay: Inhibition of human plasmin at 100 uM
Procedure, shortened: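 Human plasmin (0.7 µg/mL) preincubated with inhibitor for 15 min at 37 °C in 75 mM Tris pH 8.1, 50 mM NaCl. Then incubated with 0.2 mM Chromozym-PL for 30 min at 37 °C. Absorbance read at 405 nm, background at time zero subtracted, and percent inhibition calculated.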

For NC(N)=Nc1ncc(Cl)c2ccc(S(=O)(=O)N(CC(=O)O)CC3CCCC3)cc12, the Ki [1] was > 100 µM, the Ki [2] was 0.031 µM and the Ki [3] was 23 µM.
For CN(C)CCNC(=O)C1(NS(=O)(=O)c2ccc3c(Cl)cnc(N=C(N)N)c3c2)CCCC1, the Ki [2] was 0.03 µM and the Ki [3] was > 100 µM.
For NC(N)=Nc1ncc(Cl)c2ccc(S(=O)(=O)N(CC(=O)O)c3ccccc3)cc12, the Ki [1] was > 100 µM, the Ki [2] was 0.029 µM and the Ki [3] was > 100 µM.
CC(C)(CNS(=O)(=O)c1ccc2c(Cl)cnc(N=C(N)N)c2c1)C(=O)O gave a Ki [2] of 0.043 µM.
For NC(N)=Nc1ncc(Cl)c2ccc(S(=O)(=O)N(CC(=O)O)Cc3ccccc3)cc12, the Ki [1] was > 100 µM, the Ki [2] was 0.035 µM and the Ki [3] was > 100 µM.
With NC(N)=Nc1ncc(Cl)c2ccc(S(=O)(=O)NCCC(=O)O)cc12 the Ki [1] was > 100 µM, the Ki [2] was 0.058 µM and the Ki [3] was > 100 µM.
With NC(N)=Nc1ncc(Cl)c2ccc(S(=O)(=O)N3CCC[C@H]3C(=O)O)cc12 the Ki [1] was > 100 µM, the Ki [2] was 0.111 µM and the Ki [3] was > 100 µM.
In the case of NC(N)=Nc1ncc(Cl)c2ccc(S(=O)(=O)Nc3ccccc3C(=O)O)cc12, the Ki [1] is reported as > 100 µM, the Ki [2] is reported as 0.086 µM and the Ki [3] is reported as 33 µM.
With NC(N)=Nc1ncc(Cl)c2ccc(S(=O)(=O)NC3(C(=O)O)CCC3)cc12 the Ki [1] was > 100 µM, the Ki [3] was 16 µM and the inhibition [4] was < 50%.
In the case of NC(N)=Nc1ncc(Cl)c2ccc(S(=O)(=O)Nc3cccc(C(=O)O)c3)cc12, the Ki [1] is reported as > 100 µM, the Ki [2] is reported as 0.059 µM and the Ki [3] is reported as 9.8 µM.
For CN1CCN(C(=O)C2(NS(=O)(=O)c3ccc4c(Cl)cnc(N=C(N)N)c4c3)CCCC2)CC1, the Ki [1] was 34.7 µM, the Ki [2] was 0.0014 µM and the Ki [3] was 65 µM.
In the case of CC(C)(NS(=O)(=O)c1ccc2c(Cl)cnc(N=C(N)N)c2c1)C(=O)O, the solubility [5] is reported as 2.3 µg/mL (≈ 5.96 µM), the inhibition [6] is reported as 13% and the Ki [1] is reported as 40 µM. For the same molecule, the logD [7] was 0, the Ki [3] was 27 µM and the pKa [8] was 3.4. The inhibition [9] was 0% and the concentration [10] was 41.8 µM.
In the case of NC(N)=Nc1ncc(Cl)c2ccc(S(=O)(=O)NC3CCCC3)cc12, the Ki [1] is reported as > 30 µM, the Ki [2] is reported as 0.071 µM and the inhibition [11] is reported as < 50%. The Ki [3] was > 100 µM.
NC(N)=Nc1nccc2ccc(S(N)(=O)=O)cc12 gave a Ki [1] of 24 µM, a Ki [2] of 0.28 µM and a Ki [3] of 13 µM.
With NC(N)=Nc1ncc(Cl)c2ccc(S(=O)(=O)N3CCCC[C@@H]3C(=O)O)cc12 the Ki [1] was > 100 µM and the Ki [3] was > 100 µM.
In the case of NC(N)=Nc1ncc(Cl)c2ccc(S(=O)(=O)NC3(C(=O)NCCO)CCCC3)cc12, the Ki [1] is reported as 108 µM, the Ki [2] is reported as 0.01 µM and the Ki [3] is reported as > 100 µM.
Work on C[C@H](NS(=O)(=O)c1ccc2c(Cl)cnc(N=C(N)N)c2c1)C(=O)O yielded a Ki [2] of 0.021 µM and a Ki [3] of 15 µM.
In the case of NC(N)=Nc1ncc(Cl)c2ccc(S(=O)(=O)NC3(C(=O)O)CCCC3)cc12, the Ki [1] is reported as 38 µM, the Ki [2] is reported as 0.0058 µM and the Ki [3] is reported as 14 µM.
With CC(C)[C@H](NS(=O)(=O)c1ccc2c(Cl)cnc(N=C(N)N)c2c1)C(=O)O the Ki [1] was > 100 µM, the Ki [2] was 0.066 µM and the Ki [3] was 45 µM.
In the case of NC(N)=Nc1ncc(Cl)c2ccc(S(=O)(=O)NCC(=O)O)cc12, the Ki [1] is reported as > 30 µM, the Ki [2] is reported as 0.048 µM and the Ki [3] is reported as > 30 µM.
NC(N)=Nc1ncc(Cl)c2ccc(S(=O)(=O)N3CC(C(=O)O)C3)cc12 gave a Ki [2] of 0.33 µM.
NC(=O)[C@H]1CCCN1S(=O)(=O)c1ccc2c(Cl)cnc(N=C(N)N)c2c1 gave a Ki [2] of 0.054 µM.
Work on C[C@@H](NS(=O)(=O)c1ccc2c(Cl)cnc(N=C(N)N)c2c1)C(=O)O yielded a Ki [2] of 0.028 µM.
With NC(N)=Nc1ncc(Cl)c2ccc(S(=O)(=O)NC3(C(=O)O)CCOCC3)cc12 the Ki [1] was > 100 µM and the Ki [3] was 41 µM.
With NC(N)=Nc1ncc(Cl)c2ccc(S(=O)(=O)N3CCC[C@@H]3C(=O)O)cc12 the Ki [1] was > 100 µM, the Ki [2] was 0.0099 µM and the Ki [3] was > 100 µM. For the same molecule, the inhibition [4] was < 50%.
In the case of NC(N)=Nc1ncc(Cl)c2ccc(S(=O)(=O)NC3(C(=O)O)CCCCC3)cc12, the Ki [1] is reported as > 100 µM, the Ki [2] is reported as 0.008 µM and the Ki [3] is reported as 39 µM.
With NC(N)=Nc1ncc(Cl)c2ccc(S(N)(=O)=O)cc12 the Ki [1] was > 100 µM, the Ki [3] was > 100 µM and the inhibition [4] was < 50%.
CN1CCC(NS(=O)(=O)c2ccc3c(Cl)cnc(N=C(N)N)c3c2)(C(=O)O)CC1 showed a Ki [2] of 0.011 µM and a Ki [3] of 71 µM.
In the case of NC(N)=Nc1ncc(Cl)c2ccc(S(=O)(=O)NC3(C(=O)N4CCOCC4)CCCC3)cc12, the Ki [1] is reported as 34.4 µM, the Ki [2] is reported as 0.0016 µM and the Ki [3] is reported as > 30 µM.
With CC(C)(C)[C@@H](NS(=O)(=O)c1ccc2c(Cl)cnc(N=C(N)N)c2c1)C(=O)O the Ki [1] was > 100 µM, the Ki [2] was 0.022 µM and the Ki [3] was > 100 µM.
With NC(N)=Nc1nccc2ccc(S(=O)(=O)Nc3ccccc3)cc12 the Ki [1] was 15 µM and the Ki [3] was 3.2 µM.
For NC(N)=Nc1ncc(Cl)c2ccc(S(=O)(=O)NC3(CO)CCCC3)cc12, the Ki [2] was 0.067 µM.
In the case of C[C@@H](C(=O)O)N(Cc1ccccc1)S(=O)(=O)c1ccc2c(Cl)cnc(N=C(N)N)c2c1, the Ki [1] is reported as > 100 µM and the Ki [2] is reported as 0.027 µM.
For NC(N)=Nc1nccc2c(Cl)cc(-c3cccc(C(=O)O)c3)cc12, the solubility [5] was < 1 µg/mL, the inhibition [12] was 2% and the IC50 [13] was 6.91 µM. The logD [7] was 2.3, the fraction unbound [14] was 0.002 and the inhibition [15] was 3%. The Ki [16] was 1.24 µM, the IC50 [17] was 8.35 µM and the solubility [18] was 60 µM (≈ 20.4 µg/mL). It also gave a pKa [8] of 2.35 and an inhibition [9] of 0%.
With CCOC(=O)C1(NS(=O)(=O)c2ccc3c(Cl)cnc(N=C(N)N)c3c2)CCCC1 the inhibition [19] was < 50%, the Ki [1] was 23 µM and the Ki [2] was 0.014 µM. For the same molecule, the Ki [3] was > 100 µM.
Molecule CN1CCN(S(=O)(=O)c2ccc3c(Cl)cnc(N=C(N)N)c3c2)CC1 has a Ki [2] of 0.55 µM.
Molecule CN(C)CCN(C1(C(=O)O)CCCC1)S(=O)(=O)c1ccc2c(Cl)cnc(N=C(N)N)c2c1 has a Ki [1] of 23 µM and a Ki [3] of 32 µM.
CC(C)[C@@H](NS(=O)(=O)c1ccc2c(Cl)cnc(N=C(N)N)c2c1)C(=O)O gave a Ki [1] of 38 µM, a Ki [2] of 0.019 µM and a Ki [3] of 16 µM.
For NC(N)=Nc1ncc(Cl)c2ccc(S(=O)(=O)N3CCCC3)cc12, the Ki [1] was > 30 µM and the Ki [3] was > 30 µM.
Work on NC(N)=Nc1ncc(Cl)c2ccc(S(=O)(=O)N3CCC[C@@H]3CO)cc12 yielded a Ki [2] of 0.16 µM.
With CN(CC(=O)O)S(=O)(=O)c1ccc2c(Cl)cnc(N=C(N)N)c2c1 the Ki [1] was > 100 µM, the Ki [3] was > 100 µM and the inhibition [4] was < 50%.
In the case of NC(N)=Nc1ncc(Cl)c2ccc(S(=O)(=O)N3CCOCC3)cc12, the Ki [2] is reported as 0.33 µM.

Source: ChEMBL document CHEMBL1139871, “Selective urokinase-type plasminogen activator inhibitors. 4. 1-(7-sulfonamidoisoquinolinyl)guanidines” (J Med Chem, 2007)
